From ChEMBL document CHEMBL4118249, “Discovery and Identification of Small Molecules as Methuosis Inducers with in Vivo Antitumor Activities” (J Med Chem, 2018)
Each block holds one compound with its values, some of them ahead of it. Calls of active or inactive are those of the source. The rule behind the calls is not given here.

Experiments:
MDA-MB-231 [1] = assay: Induction of methuosis in human MDA-MB-231 cells assessed as increase in vacuole formation at 1 uM after 24 hrs by phase contrast microscopic analysis relative to control; assay type: functional
MDA-MB-231 [2] = assay: Induction of methuosis in human MDA-MB-231 cells assessed as increase in vacuole formation at 10 uM after 24 hrs by phase contrast microscopic analysis relative to control; assay type: functional
MDA-MB-231 [3] = assay: Induction of apoptosis in human MDA-MB-231 cells assessed as caspase-3 activation at 0.5 to 4 uM after 24 hrs; assay type: functional, cell-based
How it was run: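 After 24 h exposure to DMSO, graded compound concentrations or staurosporine, MDA-MB-231 cells were harvested, lysed and caspase 3 activity measured with a commercial activity kit.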

MDA-MB-231 [4] = assay: Antiproliferative activity against human MDA-MB-231 cells at 2 uM after 48 hrs in presence of autophagy inhibitor 3-MA by MTS assay; assay type: functional, cell-based
How it was run: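 MDA-MB-231 given DMSO, 1 mM 3-MA, 2 µM compound, or the combination for 48 h; viability by MTS, means ± SD of triplicate samples.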

MDA-MB-231 [5] = assay: Antitumor activity against human MDA-MB-231 cells xenografted in iv dosed Balb/c nude mouse assessed as tumor growth inhibition administered once daily for 13 days measured 6 hrs post last dose; assay type: functional, organism-based
How it was run: (§1)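 Female BALB/c nude mice (4–6 weeks) injected subcutaneously with 5×10^6 MDA-MB-231 cells; at ~100 mm3 (length×width²×0.5) randomized (n = 6) and dosed iv by tail vein once daily at 5 or 20 mg/kg in 10% Kolliphor HS 15 in saline, or vehicle; tumor volume and weight measured daily; tumors excised 6 h after final dose, H&E stained.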

MDA-MB-231 [6] = assay: Induction of mitochondria originated vacuolization in human MDA-MB-231 cells assessed as mitochondrial swelling at 2 uM after 12 hrs by uranyl acetate or lead citrate staining based transmission electron microscopic analysis; assay type: functional, cell-based
How it was run: (§2)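 MDA-MB-231 given DMSO or 2 µM for 12 h; fixed in 2.5% glutaraldehyde (0.1 M PBS pH 7.4, 4 °C, 3 h), post-fixed 1% OsO4, ethanol-dehydrated, Spurr's resin embedded; 70 nm sections stained with uranyl acetate or lead citrate, viewed by TEM for organelle swelling.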

MDA-MB-231 [7] = assay: Induction of methuosis in human MDA-MB-231 cells assessed as increase in vacuole formation at 2 uM after 12 to 24 hrs by optical microscopic analysis; assay type: functional, cell-based
How it was run: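 MDA-MB-231 treated with 2 µM and inspected by optical microscopy at successive times (12, 24, 48 h) for vesicle accumulation and vacuole fusion.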

MDA-MB-231 [8] = assay: Induction of methuosis in human MDA-MB-231 cells assessed as increase in vacuole formation at 2 uM after 24 hrs in presence of necrosis inhibitor necrostatin-1 by optical microscopic analysis; assay type: functional, cell-based
How it was run: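 Optical microscopy of MDA-MB-231 after 24 h with DMSO, 50 µM necrostatin-1, 2 µM compound, or both.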

MDA-MB-231 [9] = assay: Antiproliferative activity against human MDA-MB-231 cells after 48 hrs by crystal violet staining based microscopic method; assay type: functional, cell-based
How it was run: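 MDA-MB-231 seeded, cultured 12 h, medium refreshed, then exposed to 0.1% DMSO or graded compound concentrations for 48 h; fixed in 4% paraformaldehyde 15 min at room temperature, stained with crystal violet, examined by optical microscopy and quantified.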

MDA-MB-231 [10] = assay: Induction of methuosis in human MDA-MB-231 cells assessed as increase in vacuole formation at 2 uM after 24 hrs in presence of autophagy inhibitor 3-MA by optical microscopic analysis; assay type: functional, cell-based
How it was run: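 Optical microscopy of MDA-MB-231 after 24 h with DMSO, 1 mM 3-MA, 2 µM compound, or both.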

MDA-MB-231 [11] = assay: Induction of mitochondria originated vacuolization in human MDA-MB-231 cells at 2 uM after 12 hrs by Mito-tracker red staining based phase contrast fluorescent microscopic analysis; assay type: functional, cell-based
How it was run: (§3)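 MDA-MB-231 attached overnight on glass-bottom dishes, treated with DMSO or 2 µM for 12 h, then loaded with ER-tracker or Mito-tracker Red; phase-contrast and confocal fluorescence imaging.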

MDA-MB-231 [12] = assay: Induction of methuosis in human MDA-MB-231 cells xenografted in Balb/c nude mouse assessed as vacuole formation in tumor at 20 mg/kg, iv administered once daily for 13 days measured 6 hrs post last dose by H and E staining based light microscopic method; assay type: functional, organism-based; how it was run: as §1
MDA-MB-231 [13] = assay: Induction of methuosis in human MDA-MB-231 cells assessed as macropinocytosis at 2 uM after 12 hrs by lucifer yellow CH staining based phase contrast fluorescent microscopic analysis; assay type: functional, cell-based
How it was run: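 MDA-MB-231 incubated with 2 µM compound and Lucifer yellow together for 12 h, PBS-washed, imaged by phase contrast and confocal fluorescence.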

MDA-MB-231 [14] = assay: Induction of endoplasmic reticulum originated vacuolization in human MDA-MB-231 cells assessed as endoplasmic reticulum swelling at 2 uM after 12 hrs by uranyl acetate or lead citrate staining based transmission electron microscopic analysis; assay type: functional, cell-based; how it was run: as §2
MDA-MB-231 [15] = assay: Induction of methuosis in human MDA-MB-231 cells assessed as late endosomal marker Rab7 on vacuole membranes at 2 uM after 12 hrs by anti-Rab7 staining based immunofluorescent microscopic analysis
MDA-MB-231 [16] = assay: Induction of methuosis in human MDA-MB-231 cells assessed as macropinocytosis at 2 uM after 12 hrs by lyso-tracker red staining based phase contrast fluorescent microscopic analysis; assay type: functional, cell-based
How it was run: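 MDA-MB-231 treated 2 µM for 12 h, then loaded with Lyso-tracker Red; phase-contrast and confocal fluorescence imaging.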

MDA-MB-231 [17] = assay: Induction of apoptosis in human MDA-MB-231 cells assessed as PARP cleavage at 0.5 to 4 uM after 24 hrs by Western blot analysis; assay type: functional, cell-based
How it was run: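 MDA-MB-231 treated 24 h with DMSO, graded compound concentrations or staurosporine; lysed, equal protein separated by 10–15% SDS-PAGE, PVDF transfer, probed for PARP and cleaved PARP, ECL detection.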

MDA-MB-231 [18] = assay: Antiproliferative activity against human MDA-MB-231 cells at 2 uM after 48 hrs in presence of pan-caspase inhibitor Z-VAD-FMK by MTS assay; assay type: functional, cell-based
How it was run: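 Cells pretreated 1 h with 100 µM Z-VAD-FMK, then 2 µM compound (0.1 µM staurosporine as comparator) alone or combined for 48 h; MTS viability, means ± SD of triplicates.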

MDA-MB-231 [19] = assay: Induction of endoplasmic reticulum originated vacuolization in human MDA-MB-231 cells at 2 uM after 12 hrs by ER-tracker staining based phase contrast fluorescent microscopic analysis; assay type: functional, cell-based; how it was run: as §3
MDA-MB-231 [20] = assay: Antiproliferative activity against human MDA-MB-231 cells at 2 uM after 48 hrs in presence of necrosis inhibitor necrostatin-1 by MTS assay; assay type: functional, cell-based
How it was run: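 MDA-MB-231 given DMSO, 50 µM necrostatin-1, 2 µM compound, or combinations for 48 h; viability by MTS, means ± SD of triplicate samples.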

MDA-MB-231 [21] = assay: Induction of methuosis in human MDA-MB-231 cells assessed as increase in vacuole formation at 2 uM after 24 hrs in presence of pan-caspase inhibitor Z-VAD-FMK by optical microscopic analysis; assay type: functional, cell-based
How it was run: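 Optical microscopy of MDA-MB-231 after 24 h with DMSO, 100 µM Z-VAD-FMK, 2 µM compound, or both.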

A549 = assay: Antiproliferative activity against human A549 cells after 48 hrs by MTS assay; assay type: functional, cell-based; conditions: A549, 48 h
MCF7 = assay: Antiproliferative activity against human MCF7 cells after 48 hrs by MTS assay; assay type: functional, cell-based; conditions: MCF7, 48 h
MDA-MB-231 [22] = assay: Antiproliferative activity against human MDA-MB-231 cells after 48 hrs by MTS assay; assay type: functional, cell-based; conditions: MDA-MB-231, 48 h
[23] = Volume of distribution in Balb/c nude mouse at 1 mg/kg, iv; assay type: ADME, organism-based; conditions: in vivo
BGC-823 = assay: Antiproliferative activity against human BGC823 cells after 48 hrs by MTS assay; assay type: functional, cell-based; conditions: BGC-823, 48 h
A-375 = assay: Antiproliferative activity against human A375 cells after 48 hrs by MTS assay; assay type: functional, cell-based; conditions: A-375, 48 h
[24] = Half life in Balb/c nude mouse at 1 mg/kg, iv; assay type: ADME, organism-based; conditions: in vivo
SK-MEL-30 = assay: Antiproliferative activity against human SK-MEL-30 cells after 48 hrs by MTS assay; assay type: functional, cell-based; conditions: SK-MEL-30, 48 h
MCF-10A = assay: Cytotoxicity against human MCF10A cells assessed as reduction in cell viability after 48 hrs by MTS assay; assay type: cell-based
SK-MEL-28 = assay: Antiproliferative activity against human SK-MEL-28 cells after 48 hrs by MTS assay; assay type: functional, cell-based; conditions: SK-MEL-28, 48 h
[25] = Clearance in Balb/c nude mouse at 1 mg/kg, iv; assay type: ADME, organism-based; conditions: in vivo
HepG2 = assay: Antiproliferative activity against human HepG2 cells after 48 hrs by MTS assay; assay type: functional, cell-based; conditions: HepG2, 48 h
MDA-MB-231 [26] = assay: Antitumor activity against human MDA-MB-231 cells xenografted in Balb/c nude mouse assessed as tumor growth inhibition at 20 mg/kg, iv administered once daily for 13 days measured 6 hrs post last dose relative to control; assay type: functional; conditions: MDA-MB-231, iv, read-out: TGI; how it was run: as §1
HCT-116 = assay: Antiproliferative activity against human HCT116 cells after 48 hrs by MTS assay; assay type: functional, cell-based; conditions: HCT-116, 48 h
Mus musculus = assay: Toxicity in Balb/c nude mouse xenografted with human MDA-MB-231 cells assessed as body weight loss at 5 to 20 mg/kg, iv administered once daily for 13 days measured daily during compound dosing; conditions: in vivo, 312 h
MDA-MB-435S = assay: Antiproliferative activity against human MDA-MB-435S cells after 48 hrs by MTS assay; assay type: functional, cell-based
MDA-MB-231 [27] = assay: Antitumor activity against human MDA-MB-231 cells xenografted in Balb/c nude mouse assessed as tumor growth inhibition at 5 mg/kg, iv administered once daily for 13 days measured 6 hrs post last dose relative to control; assay type: functional; conditions: MDA-MB-231, iv, read-out: TGI; how it was run: as §1

SMILES: Cc1ccc(NC(=O)c2cccc(C(F)(F)F)c2)cc1Nc1cc(-c2ccoc2)nc2[nH]ccc12
- Activity (MDA-MB-231 [1]): 0.24%
- Activity (MDA-MB-231 [2]): 0%

SMILES: Cc1ccc(NC(=S)Nc2cccc(C(F)(F)F)c2)cc1Nc1cc(-c2cccnc2)nc2[nH]ccc12
- Activity (MDA-MB-231 [1]): 1.26%
- Activity (MDA-MB-231 [2]): 87.3%

SMILES: Cc1ccc(NC(=O)c2cccc(C(F)(F)F)c2)cc1Nc1cc(-c2cccnc2)nc2[nH]ccc12 [listing 1 of 2 here]
- Activity (MDA-MB-231 [3]): inactive
- Activity (MDA-MB-231 [4]): Active
- TGI (MDA-MB-231 [5]): Dose-dependent effect
- Activity (MDA-MB-231 [6]): inactive
- Activity (MDA-MB-231 [7]): Active
- Activity (MDA-MB-231 [8]): Active
- Activity (MDA-MB-231 [9]): Dose-dependent effect
- Activity (MDA-MB-231 [10]): Active
- Activity (MDA-MB-231 [11]): inactive
- Activity (MDA-MB-231 [12]): Active
- Activity (MDA-MB-231 [13]): Active
- Activity (MDA-MB-231 [14]): inactive
- Activity (MDA-MB-231 [15]): Active
- Activity (MDA-MB-231 [16]): Active
- Activity (MDA-MB-231 [17]): inactive
- Activity (MDA-MB-231 [18]): Active
- Activity (MDA-MB-231 [19]): inactive
- Activity (MDA-MB-231 [20]): Active
- Activity (MDA-MB-231 [21]): Active

SMILES: Cc1ccc(C(=O)Nc2cccc(Cl)c2)cc1Nc1cc(-c2cccnc2)nc2[nH]ccc12
- Activity (MDA-MB-231 [1]): 19.49%
- Activity (MDA-MB-231 [2]): 96.75%

SMILES: Cc1ccc(C(=O)Nc2cccc(C(F)(F)F)c2)cc1Nc1cc(-c2cccnc2)nc2[nH]ccc12
- Activity (MDA-MB-231 [1]): 70.29%
- Activity (MDA-MB-231 [2]): 99.42%

- IC50 (A549): 1890 nM
- IC50 (MCF7): 2610 nM
- IC50 (MDA-MB-231 [22]): 1570 nM
- Vd [23]: 15.5 L/kg
- IC50 (BGC-823): 1570 nM
- IC50 (A-375): 326 nM
- half-life [24]: 524 min
- IC50 (SK-MEL-30): 1660 nM
- IC50 (SK-MEL-28): 1370 nM
- clearance [25]: 36.5 mL/min/kg
- IC50 (HepG2): 1200 nM
- IC50 (HCT-116): 1010 nM
- IC50 (MDA-MB-435S): 2270 nM
SMILES: Cc1ccc(NC(=O)c2cccc(C(F)(F)F)c2)cc1Nc1cc(-c2cccnc2)nc2[nH]ccc12 [listing 2 of 2 here]
- Activity (MDA-MB-231 [1]): 99.75%
- Activity (MDA-MB-231 [2]): 100%
- IC50 (MCF-10A): > 10 µM
- inhibition in vivo at 20 mg/kg (MDA-MB-231 [26]): 60.1%
- Activity (Mus musculus): Non-Toxic
- inhibition in vivo at 5 mg/kg (MDA-MB-231 [27]): 25.9%
